According to publication PMC6378121 (Bioorganic chemistry, 2018):
Like-named read-outs stand apart in the source and are kept apart here.

Tests used:
recombinant human P-gp = recombinant human P-gp (Homo sapiens, UniProt P08183); assay: Pgp-Glo assay; settings: for Luminescence from unmetabolized ATP (P-gp ATPase stimulation or inhibition): 20 μM compound, 5 mM ATP, 1 hr at 37°C, normalized to Na3VO4
PARP-1 = PARP-1 (Homo sapiens, UniProt P09874); assay: PARP-1 radioligand binding assay with [125I]KX1 in OVCAR8 cells
Procedure, shortened: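 OVCAR8 ovarian cancer cells (BRCA1 methylated) seeded at 40,000 cells/well 24 h before the assay. Test compound diluted in RPMI (100 μM–0.064 nM), added with the [125I]KX1 radioligand, equilibrated 1 hr, then washed with PBS. Wells counted on a gamma counter. IC50 from non-linear sigmoidal dose-response fit, n=3; dose ranges were adjusted between repeats.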

P-gp = settings: cited from earlier work

Chain of PARP-1 (P09874 whole entry): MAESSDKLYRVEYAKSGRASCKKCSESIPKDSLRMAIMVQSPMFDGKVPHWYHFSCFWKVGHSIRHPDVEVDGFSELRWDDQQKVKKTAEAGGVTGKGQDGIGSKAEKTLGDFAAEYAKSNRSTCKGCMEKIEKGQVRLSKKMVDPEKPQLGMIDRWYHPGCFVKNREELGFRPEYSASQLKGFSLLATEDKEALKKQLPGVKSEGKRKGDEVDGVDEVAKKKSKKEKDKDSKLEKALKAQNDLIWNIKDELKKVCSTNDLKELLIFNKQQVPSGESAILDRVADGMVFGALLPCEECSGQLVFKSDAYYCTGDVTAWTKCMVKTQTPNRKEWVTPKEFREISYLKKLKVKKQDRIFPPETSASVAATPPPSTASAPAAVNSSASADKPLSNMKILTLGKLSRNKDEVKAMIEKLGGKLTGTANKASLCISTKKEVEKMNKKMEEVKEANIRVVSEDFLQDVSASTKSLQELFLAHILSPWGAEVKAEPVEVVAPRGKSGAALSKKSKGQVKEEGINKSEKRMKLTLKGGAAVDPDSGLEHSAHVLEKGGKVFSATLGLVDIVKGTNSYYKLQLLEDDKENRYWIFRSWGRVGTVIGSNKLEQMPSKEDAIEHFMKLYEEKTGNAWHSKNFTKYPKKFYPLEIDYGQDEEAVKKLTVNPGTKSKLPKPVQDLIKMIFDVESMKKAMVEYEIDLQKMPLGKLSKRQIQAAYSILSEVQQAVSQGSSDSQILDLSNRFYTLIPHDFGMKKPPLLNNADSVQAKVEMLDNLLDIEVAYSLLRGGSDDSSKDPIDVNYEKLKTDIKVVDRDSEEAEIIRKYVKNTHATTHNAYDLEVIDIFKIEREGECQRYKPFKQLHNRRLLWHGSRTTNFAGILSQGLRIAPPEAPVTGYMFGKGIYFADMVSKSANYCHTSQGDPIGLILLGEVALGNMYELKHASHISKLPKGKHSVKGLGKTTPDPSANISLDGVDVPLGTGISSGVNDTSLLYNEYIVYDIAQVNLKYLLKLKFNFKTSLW
Chain of recombinant human P-gp (P08183 whole entry): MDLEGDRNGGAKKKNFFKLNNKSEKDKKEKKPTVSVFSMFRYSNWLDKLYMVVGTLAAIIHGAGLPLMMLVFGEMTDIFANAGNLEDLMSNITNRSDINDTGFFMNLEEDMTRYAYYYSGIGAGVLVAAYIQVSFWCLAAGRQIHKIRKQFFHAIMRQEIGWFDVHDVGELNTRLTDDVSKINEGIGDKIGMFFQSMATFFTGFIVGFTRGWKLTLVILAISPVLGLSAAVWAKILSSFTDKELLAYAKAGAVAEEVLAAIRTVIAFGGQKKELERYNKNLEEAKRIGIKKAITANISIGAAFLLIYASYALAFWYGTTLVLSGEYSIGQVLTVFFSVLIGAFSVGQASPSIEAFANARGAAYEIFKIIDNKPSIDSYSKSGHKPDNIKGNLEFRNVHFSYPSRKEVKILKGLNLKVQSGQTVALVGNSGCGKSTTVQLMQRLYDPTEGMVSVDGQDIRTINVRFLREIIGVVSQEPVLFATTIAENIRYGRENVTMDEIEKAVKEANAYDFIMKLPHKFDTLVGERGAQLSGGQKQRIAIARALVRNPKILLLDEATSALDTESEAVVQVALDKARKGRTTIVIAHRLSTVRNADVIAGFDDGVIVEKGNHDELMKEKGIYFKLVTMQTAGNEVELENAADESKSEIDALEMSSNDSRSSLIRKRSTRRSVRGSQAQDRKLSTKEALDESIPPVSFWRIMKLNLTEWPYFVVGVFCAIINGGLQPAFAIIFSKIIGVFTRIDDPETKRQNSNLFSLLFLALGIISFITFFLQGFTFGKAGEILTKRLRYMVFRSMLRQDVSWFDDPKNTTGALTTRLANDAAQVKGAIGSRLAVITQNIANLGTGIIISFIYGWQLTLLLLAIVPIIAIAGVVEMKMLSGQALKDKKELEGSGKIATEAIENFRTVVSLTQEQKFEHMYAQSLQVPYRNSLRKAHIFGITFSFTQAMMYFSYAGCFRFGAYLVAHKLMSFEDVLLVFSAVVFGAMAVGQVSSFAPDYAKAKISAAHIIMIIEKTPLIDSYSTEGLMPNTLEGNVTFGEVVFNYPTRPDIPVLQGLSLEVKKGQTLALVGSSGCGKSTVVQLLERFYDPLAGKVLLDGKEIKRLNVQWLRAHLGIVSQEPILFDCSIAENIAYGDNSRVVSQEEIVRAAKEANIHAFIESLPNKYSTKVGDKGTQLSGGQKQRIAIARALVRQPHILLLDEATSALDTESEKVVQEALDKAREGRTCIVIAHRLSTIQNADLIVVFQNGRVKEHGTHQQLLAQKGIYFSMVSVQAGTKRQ

O=C(c1cc(Cc2n[nH]c(=O)c3ccccc23)ccc1F)N1CCC(c2ccc(F)cc2)CC1 [Compound 11b, 4-(4-fluoro-3-(4-(4-fluorophenyl)piperidine-1-carbonyl)benzyl)phthalazin-1(2H)-one]
Luminescence from unmetabolized ATP (P-gp ATPase stimulation or inhibition) (recombinant human P-gp): increased luminescence | IC50 (PARP-1): 1.3 nM

O=C(c1cc(Cc2n[nH]c(=O)c3ccccc23)ccc1F)N1CC2(CC(OCCF)C2)C1 [Compound 9a, 4-(4-fluoro-3-(6-(2-fluoroethoxy)-2-azaspiro[3.3]heptane-2-carbonyl)benzyl)phthalazin-1(2H)-one]
IC50 (PARP-1): 10.7 ± 1.1 nM

O=C(c1cc(Cc2n[nH]c(=O)c3ccccc23)ccc1F)N1CCN(C(=O)C2CC2)CC1 [olaparib]
P-gp substrate status (P-gp): known substrates for P-gp

O=C(c1cc(Cc2n[nH]c(=O)c3ccccc23)ccc1F)N1CC2(C1)CN(c1ccc(F)cc1)C2 [Compound 14, 4-(4-fluoro-3-(6-(4-fluorophenyl)-2,6-diazaspiro[3.3]heptane-2-carbonyl)benzyl)phthalazin-1(2H)-one]
Luminescence from unmetabolized ATP (P-gp ATPase stimulation or inhibition) (recombinant human P-gp): increased luminescence | IC50 (PARP-1): 0.3 nM

O=C(c1cc(Cc2n[nH]c(=O)c3ccccc23)ccc1F)N1CC(OCCF)C1 [Compound 9b, 4-(4-fluoro-3-(3-(2-fluoroethoxy)azetidine-1-carbonyl)benzyl)phthalazin-1(2H)-one]
IC50 (PARP-1): 7.5 ± 1.1 nM

O=C(c1cc(Cc2n[nH]c(=O)c3ccccc23)ccc1F)N1CC2(CC(c3ccc(F)cc3)C2)C1 [Compound 17, 4-(4-fluoro-3-(6-(4-fluorophenyl)-2-azaspiro[3.3]heptane-2-carbonyl)benzyl)phthalazin-1(2H)-one]
Luminescence from unmetabolized ATP (P-gp ATPase stimulation or inhibition) (recombinant human P-gp): increased luminescence | IC50 (PARP-1): 2.8 nM

O=C(c1cc(Cc2n[nH]c(=O)c3ccccc23)ccc1F)N1CCCC(OCCF)CC1 (stereo not drawn) [Compound 9f, 4-(4-fluoro-3-(4-(2-fluoroethoxy)azepane-1-carbonyl)benzyl)phthalazin-1(2H)-one]
IC50 (PARP-1): 5.6 ± 1.1 nM

O=C(c1cc(Cc2n[nH]c(=O)c3ccccc23)ccc1F)N1CC[C@H](OCCF)C1 [Compound 9d, (S)-4-(4-fluoro-3-(3-(2-fluoroethoxy)pyrrolidine-1-carbonyl)benzyl)phthalazin-1(2H)-one]
IC50 (PARP-1): 6.8 nM

C[C@]12CCCN1CC1=NNC(=O)c3cc(F)cc4[nH]c2c1c34 [BGB-290]
P-gp substrate status (P-gp): weak P-gp substrates

COC1CCN(C(=O)c2cc(Cc3n[nH]c(=O)c4ccccc34)ccc2F)CC1 [Compound 2, AZD2461]
P-gp substrate status (P-gp): weak P-gp substrates | P-gp substrate status (P-gp; listed as AZD2461): poor P-gp substrate

O=C(c1cc(Cc2n[nH]c(=O)c3ccccc23)ccc1F)N1CCN(c2ccc(F)cc2)CC1 [Compound 11a, 4-(4-fluoro-3-(4-(4-fluorophenyl)piperazine-1-carbonyl)benzyl)phthalazin-1(2H)-one]
IC50 (PARP-1): 0.6 ± 1.2 nM

C[C@]1(c2nc3c(C(N)=O)cccc3[nH]2)CCCN1 [veliparib]
P-gp substrate status (P-gp): weak P-gp substrates

O=C(c1cc(Cc2n[nH]c(=O)c3ccccc23)ccc1F)N1CC[C@@H](OCCF)C1 [Compound 9c, (R)-4-(4-fluoro-3-(3-(2-fluoroethoxy)pyrrolidine-1-carbonyl)benzyl)phthalazin-1(2H)-one]
IC50 (PARP-1): 10.1 ± 1.1 nM

O=C(c1cc(Cc2n[nH]c(=O)c3ccccc23)ccc1F)N1CCC(OCCF)CC1 [Compound 9e, 4-(4-fluoro-3-(4-(2-fluoroethoxy)piperidine-1-carbonyl)benzyl)phthalazin-1(2H)-one]
Luminescence from unmetabolized ATP (P-gp ATPase stimulation or inhibition) (recombinant human P-gp): increased luminescence | P-gp substrate status (recombinant human P-gp; authors' conclusion from the P-gp assay): weak substrate for P-gp | IC50 (PARP-1): 3.9 ± 1.2 nM

[Na+].[Na+].[Na+].[O]=[V]([O-])([O-])[O-] [Na3VO4, reference compound]
Luminescence from unmetabolized ATP (P-gp ATPase stimulation or inhibition) (recombinant human P-gp): increased luminescence
